Active and inactive are the calls of the source. The calls are words filed in the database; no cut-off is given here.

The source of these data is ChEMBL document CHEMBL4229424, “Design, synthesis and anticancer evaluation of acridine hydroxamic acid derivatives as dual Topo and HDAC inhibitors” (Bioorg Med Chem, 2018).

One assay deals with MDA-MB-231. As to the kind of experiment: Antiproliferative activity against human MDA-MB-231 cells after 48 hrs by MTT assay. Format: functional, cell-based. As to conditions: MDA-MB-231, 48 h. In short, it runs like this:
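Cells seeded at 5-10 × 10^3 per well and left 12 h at 37 °C, then given a range of concentrations (DMSO as blank) for 48 h. MTT (5 mg/mL) added for 4 h, formazan dissolved in DMSO, absorbance read at 490 nm. IC50 taken from dose-response curves of at least three independent experiments, mean ± SD.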
A general note: Formazan colour is commonly taken as a measure of viable cells.

Assay [1] relates to U-937. As to the kind of experiment: Antiproliferative activity against human U937 cells after 48 hrs by MTT assay. The assay is classed as functional, cell-based. Particulars: U-937, 48 h.
Assay [2] has as its target T1, DNA topoisomerase 1 (Homo sapiens) (UniProt P11387).
T1 sequence (whole entry): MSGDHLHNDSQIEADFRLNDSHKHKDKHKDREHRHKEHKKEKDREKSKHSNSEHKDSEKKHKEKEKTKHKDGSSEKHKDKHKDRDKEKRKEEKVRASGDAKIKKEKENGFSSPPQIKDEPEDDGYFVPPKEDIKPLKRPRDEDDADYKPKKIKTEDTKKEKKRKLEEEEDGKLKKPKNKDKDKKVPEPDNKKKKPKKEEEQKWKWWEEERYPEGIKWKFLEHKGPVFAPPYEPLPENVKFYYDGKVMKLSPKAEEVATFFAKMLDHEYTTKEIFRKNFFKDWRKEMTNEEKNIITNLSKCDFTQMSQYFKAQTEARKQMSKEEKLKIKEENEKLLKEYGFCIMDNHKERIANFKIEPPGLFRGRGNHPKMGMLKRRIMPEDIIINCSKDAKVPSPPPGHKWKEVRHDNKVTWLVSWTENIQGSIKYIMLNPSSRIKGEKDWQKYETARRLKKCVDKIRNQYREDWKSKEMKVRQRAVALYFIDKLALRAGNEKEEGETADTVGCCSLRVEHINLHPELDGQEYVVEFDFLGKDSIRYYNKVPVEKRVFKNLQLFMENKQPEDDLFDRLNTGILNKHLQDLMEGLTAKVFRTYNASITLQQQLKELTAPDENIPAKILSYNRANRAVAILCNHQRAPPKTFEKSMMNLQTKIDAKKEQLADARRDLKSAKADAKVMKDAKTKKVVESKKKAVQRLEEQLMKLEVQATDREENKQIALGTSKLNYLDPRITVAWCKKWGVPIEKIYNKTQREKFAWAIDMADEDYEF
Description: Inhibition of human topoisomerase 1 assessed as reduction in supercoiled pBR322 plasmid DNA relaxation at 100 uM after 10 to 15 mins by ethidium bromide staining based agarose gel electrophoresis. The gist of the method:
(§1)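 Relaxation assay with 500 ng supercoiled pBR322 DNA and 1 unit of human Topo I or Topo II in reaction buffer (20 µL), run at 37 °C for 10-15 min. Reaction stopped with loading buffer, then 1% agarose gel in TAE at 80 V for 0.5 h. Gel stained with ethidium bromide and bands viewed under UV. Camptothecin (Topo I) and m-AMSA (Topo II) served as references.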

For assay [3], the target named is DNA topoisomerase 2-alpha (Homo sapiens) (UniProt P11388). As to the kind of experiment: Inhibition of human topoisomerase 2alpha expressed in Escherichia coli assessed as reduction in supercoiled pBR322 plasmid DNA relaxation at 50 to 100 uM after 10 to 15 mins by ethidium bromide staining based agarose gel electrophoresis. In short, it runs like this: as §1
DNA topoisomerase 2-alpha (Homo sapiens), sequence (P11388 whole entry): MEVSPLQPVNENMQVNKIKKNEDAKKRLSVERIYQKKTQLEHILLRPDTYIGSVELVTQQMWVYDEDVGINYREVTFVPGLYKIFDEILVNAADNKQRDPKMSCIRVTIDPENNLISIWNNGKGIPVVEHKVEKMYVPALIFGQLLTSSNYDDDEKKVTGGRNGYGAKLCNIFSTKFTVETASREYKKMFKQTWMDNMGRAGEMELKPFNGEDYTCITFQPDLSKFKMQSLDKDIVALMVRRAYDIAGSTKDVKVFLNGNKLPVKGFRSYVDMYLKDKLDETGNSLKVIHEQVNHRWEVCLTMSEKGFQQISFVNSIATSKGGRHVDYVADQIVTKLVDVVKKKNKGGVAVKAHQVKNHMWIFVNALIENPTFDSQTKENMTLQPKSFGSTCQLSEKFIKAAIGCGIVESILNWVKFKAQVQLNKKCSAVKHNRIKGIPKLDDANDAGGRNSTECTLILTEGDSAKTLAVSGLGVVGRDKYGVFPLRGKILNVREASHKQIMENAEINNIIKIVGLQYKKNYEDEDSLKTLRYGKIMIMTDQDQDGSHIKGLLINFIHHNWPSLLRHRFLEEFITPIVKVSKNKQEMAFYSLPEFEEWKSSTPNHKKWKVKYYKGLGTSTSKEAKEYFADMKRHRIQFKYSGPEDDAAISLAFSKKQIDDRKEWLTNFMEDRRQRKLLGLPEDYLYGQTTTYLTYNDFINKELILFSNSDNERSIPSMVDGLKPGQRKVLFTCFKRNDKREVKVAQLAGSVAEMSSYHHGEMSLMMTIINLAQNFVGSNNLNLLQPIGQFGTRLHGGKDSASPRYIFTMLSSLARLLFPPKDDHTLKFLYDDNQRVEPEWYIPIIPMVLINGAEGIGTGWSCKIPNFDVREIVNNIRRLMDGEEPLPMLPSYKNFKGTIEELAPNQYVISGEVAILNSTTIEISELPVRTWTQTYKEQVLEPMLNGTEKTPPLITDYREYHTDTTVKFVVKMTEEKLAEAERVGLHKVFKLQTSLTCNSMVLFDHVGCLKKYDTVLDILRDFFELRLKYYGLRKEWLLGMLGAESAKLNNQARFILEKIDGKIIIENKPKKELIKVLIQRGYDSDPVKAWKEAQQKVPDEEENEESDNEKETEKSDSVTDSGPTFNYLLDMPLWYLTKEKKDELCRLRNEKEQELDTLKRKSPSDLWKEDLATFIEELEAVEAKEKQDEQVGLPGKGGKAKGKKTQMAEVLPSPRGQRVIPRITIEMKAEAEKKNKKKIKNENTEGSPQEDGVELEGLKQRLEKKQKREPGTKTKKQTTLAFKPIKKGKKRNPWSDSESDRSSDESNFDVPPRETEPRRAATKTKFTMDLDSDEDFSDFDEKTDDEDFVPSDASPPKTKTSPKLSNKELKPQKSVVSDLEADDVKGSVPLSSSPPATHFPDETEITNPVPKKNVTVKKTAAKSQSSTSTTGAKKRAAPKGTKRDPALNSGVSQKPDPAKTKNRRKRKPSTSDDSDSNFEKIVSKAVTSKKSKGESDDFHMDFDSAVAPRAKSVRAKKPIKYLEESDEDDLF
The target in assay [4] is T2, Protein deacetylase HDAC6 (Homo sapiens, UniProt Q9UBN7).
T2 sequence (Q9UBN7 whole entry): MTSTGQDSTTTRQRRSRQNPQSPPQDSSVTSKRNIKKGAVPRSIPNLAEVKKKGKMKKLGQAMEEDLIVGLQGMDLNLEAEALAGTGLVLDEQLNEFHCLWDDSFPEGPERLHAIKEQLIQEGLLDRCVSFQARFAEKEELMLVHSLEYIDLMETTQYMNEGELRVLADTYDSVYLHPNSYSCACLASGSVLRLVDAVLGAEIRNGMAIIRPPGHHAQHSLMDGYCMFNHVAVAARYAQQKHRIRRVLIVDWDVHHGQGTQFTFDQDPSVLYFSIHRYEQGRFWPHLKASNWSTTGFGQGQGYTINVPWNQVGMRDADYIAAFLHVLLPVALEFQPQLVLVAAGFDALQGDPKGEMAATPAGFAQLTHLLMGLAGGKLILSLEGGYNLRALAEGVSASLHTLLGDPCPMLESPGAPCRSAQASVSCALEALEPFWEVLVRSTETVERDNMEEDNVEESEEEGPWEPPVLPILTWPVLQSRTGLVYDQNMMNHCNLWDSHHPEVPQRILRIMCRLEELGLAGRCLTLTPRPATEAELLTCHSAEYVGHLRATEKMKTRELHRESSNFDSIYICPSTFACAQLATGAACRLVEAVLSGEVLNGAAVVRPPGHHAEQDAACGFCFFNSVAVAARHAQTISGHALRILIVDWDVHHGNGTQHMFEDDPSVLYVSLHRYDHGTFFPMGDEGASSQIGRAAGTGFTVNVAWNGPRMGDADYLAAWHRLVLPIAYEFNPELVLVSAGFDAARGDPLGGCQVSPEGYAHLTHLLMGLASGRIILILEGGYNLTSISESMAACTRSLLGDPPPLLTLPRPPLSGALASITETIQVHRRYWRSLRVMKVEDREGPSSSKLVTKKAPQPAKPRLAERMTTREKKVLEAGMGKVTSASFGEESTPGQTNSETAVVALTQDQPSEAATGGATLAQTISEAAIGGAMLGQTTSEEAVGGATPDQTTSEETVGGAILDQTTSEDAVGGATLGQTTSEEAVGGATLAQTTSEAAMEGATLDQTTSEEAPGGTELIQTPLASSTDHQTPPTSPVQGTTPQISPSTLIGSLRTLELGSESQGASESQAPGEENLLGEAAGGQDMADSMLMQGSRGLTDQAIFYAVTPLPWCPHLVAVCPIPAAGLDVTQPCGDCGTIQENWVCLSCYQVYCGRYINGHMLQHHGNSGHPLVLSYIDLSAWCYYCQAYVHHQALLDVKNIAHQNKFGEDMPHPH
As to the kind of experiment: Inhibition of HDAC6 (unknown origin) using Ac-peptide as substrate pretreated for 15 mins followed by substrate addition and measured after 1 hr by fluorescence assay.

A further assay deals with Histone deacetylase 1 (Homo sapiens, UniProt Q13547). As to the kind of experiment: Inhibition of HDAC1 (unknown origin) using Ac-peptide as substrate pretreated for 15 mins followed by substrate addition and measured after 1 hr by fluorescence assay.
Histone deacetylase 1, sequence (Q13547 whole entry): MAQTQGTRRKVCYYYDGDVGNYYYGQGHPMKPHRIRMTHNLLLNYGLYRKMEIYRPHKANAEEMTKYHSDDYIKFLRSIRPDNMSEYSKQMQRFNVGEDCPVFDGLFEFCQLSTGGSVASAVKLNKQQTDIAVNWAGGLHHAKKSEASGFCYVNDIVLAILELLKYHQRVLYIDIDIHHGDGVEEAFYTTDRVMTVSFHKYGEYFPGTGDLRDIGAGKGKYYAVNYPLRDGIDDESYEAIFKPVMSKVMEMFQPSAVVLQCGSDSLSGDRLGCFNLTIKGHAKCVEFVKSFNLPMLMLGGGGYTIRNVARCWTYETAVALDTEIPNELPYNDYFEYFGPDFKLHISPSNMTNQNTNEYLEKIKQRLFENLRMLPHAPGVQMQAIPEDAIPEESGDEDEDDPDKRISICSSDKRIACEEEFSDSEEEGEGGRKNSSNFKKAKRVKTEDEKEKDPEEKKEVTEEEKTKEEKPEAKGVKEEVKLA
The subject of a further assay is HCT-116. As to the kind of experiment: Antiproliferative activity against human HCT116 cells after 48 hrs by MTT assay. Format: functional, cell-based. Particulars: HCT-116, 48 h.
Assay [5] has as its system Calf thymus DNA. Description: Binding affinity to calf thymus DNA by UV-Vis absorption spectral analysis. The assay is classed as nucleic-acid assay. As to conditions: Bos taurus. In short, it runs like this:
(§2)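 Compound held at 10 μM and titrated with increasing calf thymus DNA in Tris-HCl buffer (pH 7.4). UV–visible absorption spectra recorded, and absorbance changes plotted against DNA concentration.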

The test system of assay [6] is U-937. As to the kind of experiment: Induction of apoptosis in human U937 cells assessed as increase in cleaved caspase 9 levels up to 2.5 uM after 36 hrs by Western blot analysis. The assay is classed as functional, cell-based. In short, it runs like this: (§3)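 U937 cells exposed to 0, 0.1, 0.5, 1 and 2.5 μM for 36 h. Cells lysed at 0 °C for 0.5 h, protein measured by BCA, and lysates run on 12% SDS-PAGE and transferred to PVDF. Blocking in 5% milk, primary antibodies (1:1000) at 4 °C overnight, HRP secondary for 2 h, ECL detection.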

Assay [7] has as its system Calf thymus DNA. As to the kind of experiment: Binding affinity to calf thymus DNA by fluorescence emission spectral analysis. As to conditions: Bos taurus. The assay is classed as nucleic-acid assay.
In assay [8] the test system is U-937. Description: Induction of apoptosis in human U937 cells assessed as increase in cleaved caspase 8 levels up to 2.5 uM after 36 hrs by Western blot analysis. Format: functional, cell-based. The gist of the method:
as §3

The subject of assay [9] is Calf thymus DNA. As to the kind of experiment: Binding affinity to calf thymus DNA assessed as assessed as bathochromic shift at 10 uM by UV-Vis absorption spectral analysis. The assay is classed as nucleic-acid assay. Particulars: Bos taurus. The gist of the method: as §2
In assay [10] the test system is Calf thymus DNA. As to the kind of experiment: Binding affinity to calf thymus DNA assessed as maximum absorption peak at 10 uM by UV-Vis absorption spectral analysis. As to conditions: Bos taurus. The assay is classed as nucleic-acid assay. The gist of the method:
as §2

The subject of assay [11] is U-937. Description: Induction of apoptosis in human U937 cells assessed as increase in cleaved caspase 3 levels up to 2.5 uM after 36 hrs by Western blot analysis. Format: functional, cell-based. In short, it runs like this: as §3
(Immunoblotting shows a protein as a band on a membrane.)

Assay [12] concerns U-937. As to the kind of experiment: Induction of apoptosis in human U937 cells assessed as increase in cleaved caspase 7 levels up to 2.5 uM after 36 hrs by Western blot analysis. The assay is classed as functional, cell-based. The gist of the method: as §3

Broadly, the IC50 is the midpoint of a concentration-inhibition curve. For the compound `O=C(CCCCCCC(=O)Nc1ccccc1)NO` [VORINOSTAT], in the assay on MDA-MB-231, the IC50 stood at 4.93 µM.
For `O=C(CCCCCCn1cc(-c2ccc(Nc3c4ccccc4nc4ccccc34)cc2)nn1)NOC1CCCCO1` (configuration not stated), in the assay with U-937 [1], the IC50 stood at 21400 nM.
With `O=C(CCc1ccc(Nc2c3ccccc3nc3ccccc23)cc1)NO`, the concentration for half-maximal inhibition (IC50) amounted to 29.1 µM with MDA-MB-231; 99.3 nM in assay [4]; 134 nM on Histone deacetylase 1; 1880 nM in the assay on HCT-116; 750 nM with U-937 [1]. Also, the inhibition entry in assay [2] and in assay [3] was “Active” in each case.
`COc1ccc2nc3cc(Cl)ccc3c(Nc3cccc(-c4cn(CCCCCC(=O)NO)nn4)c3)c2c1`: in [3], the inhibition entry was “Active”. The figures for the IC50 (in assay [4]; on Histone deacetylase 1; in the assay on U-937 [1]) were 13.3 nM, 224 nM and 2940 nM, respectively.
With `O=C(CCCCCn1cc(-c2ccc(Nc3c4ccccc4nc4ccccc34)cc2)nn1)NO`, the inhibition result in assay [3] is “Active”. The IC50 came out at 2.6 nM in assay [4], 8.2 nM at Histone deacetylase 1 and 1340 nM in the assay with U-937 [1].
For `COc1cc(NS(C)(=O)=O)ccc1Nc1c2ccccc2nc2ccccc12` [AMSACRINE], the values for the IC50 in the assay with MDA-MB-231 and with HCT-116 were 10.1 µM and < 1000 nM, respectively. The inhibition result in assay [3] is “Active”. In the assay with Calf thymus DNA [5], this compound had a Kb of 1.36 ×10⁵ /M.
The compound `COC(=O)CCc1ccc(Nc2c3ccccc3nc3ccccc23)cc1` returned an IC50 with U-937 [1] of 3870 nM.
Turning to `O=C(CCCCCCn1cc(-c2ccc(Nc3c4ccccc4nc4ccccc34)cc2)nn1)NO`, the result in the assay on U-937 [6], in the assay on U-937 [8], in the assay with Calf thymus DNA [9], with U-937 [11] and in the assay with U-937 [12] was Active. Moreover, the Kq in the assay with Calf thymus DNA [7] was 1.56 ×10⁵ /M. Moreover, the IC50 in the assay with MDA-MB-231 came to 7.09 µM; in [4], 2.9 nM; on Histone deacetylase 1, 3.9 nM; in the assay on HCT-116, 2110 nM; in the assay with U-937 [1], 900 nM. Besides, in assay [3], the inhibition entry was “Active”. In the assay on Calf thymus DNA [5], this compound had a Kb of 1.67 ×10⁵ /M. In addition, in the assay with Calf thymus DNA [10], the Activity worked out at 430 nm.
With `O=C(CCCCCCn1cc(-c2cccc(Nc3c4ccccc4nc4ccccc34)c2)nn1)NO`, the inhibition result in assay [3] was “Active”. Besides, the IC50 was 5 nM in assay [4], 5.1 nM at Histone deacetylase 1 and 1240 nM in the assay on U-937 [1].
For `COc1ccc2nc3cc(Cl)ccc3c(Nc3ccc(-c4cn(CCCCCC(=O)NO)nn4)cc3)c2c1` the same measures were “Active”, 29 nM, 306 nM and 3550 nM.
For the compound `COc1ccc2nc3cc(Cl)ccc3c(Nc3ccc(CCC(=O)NO)cc3)c2c1`, in assay [3], the inhibition entry was “Active”. Besides, the values for the IC50 (in [4]; at Histone deacetylase 1; in the assay on U-937 [1]) were 80.8 nM, 66.2 nM and 1120 nM, respectively.
For `O=C(CCCCCn1cc(-c2cccc(Nc3c4ccccc4nc4ccccc34)c2)nn1)NO` the same measures were “Active”, 3.4 nM, 14.1 nM and 2670 nM.
